Results taken from ChEMBL document CHEMBL4428089 (Bioorg Med Chem, 2016).
Calls of active or inactive are those of the source. No cut-off for these calls is given here.

Experiments:
D(3) dopamine receptor [1] = target: D(3) dopamine receptor (Rattus norvegicus, UniProt P19020); test: Displacement of [3H]spiperone from rat D3 dopamine receptor expressed in HEK293 cell membranes after 1 hr
D(2) dopamine receptor [2] = target: T1, D(2) dopamine receptor (Homo sapiens, UniProt P14416); test: Agonist activity at human D2 dopamine receptor expressed in CHO cells by [35S]GTPgammaS binding assay; format: functional, cell-based
T1 sequence (P14416 whole entry): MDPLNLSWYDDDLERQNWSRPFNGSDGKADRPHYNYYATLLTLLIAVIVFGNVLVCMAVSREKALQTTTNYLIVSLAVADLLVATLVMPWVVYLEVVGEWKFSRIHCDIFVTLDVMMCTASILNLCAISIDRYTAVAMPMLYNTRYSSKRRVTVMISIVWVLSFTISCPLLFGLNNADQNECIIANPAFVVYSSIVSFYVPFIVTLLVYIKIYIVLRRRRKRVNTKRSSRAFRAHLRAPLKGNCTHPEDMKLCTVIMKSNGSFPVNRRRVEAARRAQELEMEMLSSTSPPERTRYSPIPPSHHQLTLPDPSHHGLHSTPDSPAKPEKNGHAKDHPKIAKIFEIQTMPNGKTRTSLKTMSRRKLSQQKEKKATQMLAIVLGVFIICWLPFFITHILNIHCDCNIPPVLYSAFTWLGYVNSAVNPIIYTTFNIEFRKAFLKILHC
Procedure, shortened: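 [35S]GTPγS binding stimulated in CHO cells expressing human D2 or D3 receptors. The D2/D3 ratio is the ratio of the EC50 values. Values are means ± SEM of three to five experiments, each run in triplicate.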

D(2) dopamine receptor [3] = target: T1, D(2) dopamine receptor; test: Agonist activity at human D2 dopamine receptor expressed in CHO cells by [35S]GTPgammaS binding assay relative to dopamine; format: functional, cell-based
Procedure, shortened: (§1)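 [35S]GTPγS binding stimulated in CHO cells expressing human D2 or D3 receptors. […] The D2/D3 ratio is the ratio of the EC50 values. Values are means ± SEM of three to five experiments, each run in triplicate.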

D(3) dopamine receptor [4] = target: T2, D(3) dopamine receptor (Homo sapiens, UniProt P35462); test: Agonist activity at human D3 dopamine receptor expressed in CHO cells by [35S]GTPgammaS binding assay; format: functional, cell-based
T2 sequence (P35462 whole entry): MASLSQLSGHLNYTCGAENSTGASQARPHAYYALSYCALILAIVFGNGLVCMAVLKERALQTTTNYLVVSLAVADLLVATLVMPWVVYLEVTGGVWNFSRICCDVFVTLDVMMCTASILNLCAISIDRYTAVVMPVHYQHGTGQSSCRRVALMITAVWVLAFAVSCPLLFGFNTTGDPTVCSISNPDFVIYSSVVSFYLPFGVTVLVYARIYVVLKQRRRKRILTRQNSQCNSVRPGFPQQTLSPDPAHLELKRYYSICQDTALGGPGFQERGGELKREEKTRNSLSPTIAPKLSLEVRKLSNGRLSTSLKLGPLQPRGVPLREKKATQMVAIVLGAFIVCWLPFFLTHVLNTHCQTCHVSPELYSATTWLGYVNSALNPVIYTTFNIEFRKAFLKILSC

D(3) dopamine receptor [5] = target: T2, D(3) dopamine receptor; test: Agonist activity at human D3 dopamine receptor expressed in CHO cells by [35S]GTPgammaS binding assay relative to dopamine; format: functional, cell-based; procedure, shortened: as §1
D(2) dopamine receptor [6] = target: D(2) dopamine receptor (Rattus norvegicus, UniProt P61169); test: Displacement of [3H]spiperone from rat D2L dopamine receptor expressed in HEK293 cell membranes after 1 hr
Chain of D(2) dopamine receptor (Rattus norvegicus, UniProt P61169) (P61169 whole entry): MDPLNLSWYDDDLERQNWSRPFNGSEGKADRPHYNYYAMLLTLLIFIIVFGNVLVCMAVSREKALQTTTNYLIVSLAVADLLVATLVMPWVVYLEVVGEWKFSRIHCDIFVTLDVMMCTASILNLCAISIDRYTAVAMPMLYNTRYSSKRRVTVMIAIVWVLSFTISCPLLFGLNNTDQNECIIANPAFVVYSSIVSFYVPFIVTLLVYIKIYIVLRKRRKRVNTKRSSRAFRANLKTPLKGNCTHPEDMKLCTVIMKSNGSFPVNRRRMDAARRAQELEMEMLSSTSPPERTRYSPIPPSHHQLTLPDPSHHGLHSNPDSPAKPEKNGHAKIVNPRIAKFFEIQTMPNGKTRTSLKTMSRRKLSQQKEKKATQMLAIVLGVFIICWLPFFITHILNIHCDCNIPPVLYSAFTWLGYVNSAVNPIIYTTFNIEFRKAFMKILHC

Rattus norvegicus [7] = species: Rattus norvegicus; test: Selectivity ratio of Ki for rat D2L dopamine receptor expressed in HEK293 cells to Ki for rat D3 dopamine receptor expressed in HEK293 cells; format: cell-based
PC-12 [8] = test: Neuroprotective activity against 6-OHDA induce toxicity in rat PC12 cells assessed as cell viability preincubated for 24 hrs followed by 6-OHDA addition for 24 hrs by MTT assay; format: functional, cell-based
Procedure, shortened: (§2)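 PC12 cells were pretreated for 24 h across a concentration range (0.1-30 µM or 1-50 µM, depending on compound). A single dose of 75 µM 6-OHDA was then added for a further 24 h. Cell viability was measured by MTT assay.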

PC-12 [9] = test: Neuroprotective activity against 6-OHDA induce toxicity in rat PC12 cells assessed as cell viability at 30 uM preincubated for 24 hrs followed by 6-OHDA addition for 24 hrs by MTT assay; format: functional; details: read-out: Activity; procedure, shortened: as §2
Homo sapiens = species: Homo sapiens; test: Selectivity ratio of EC50 for human D2 dopamine receptor expressed in CHO cells to EC50 for human D3 dopamine receptor expressed in CHO cells; format: cell-based; procedure, shortened: as §1
[10] = target: Alpha-synuclein (Homo sapiens) (UniProt P37840); test: Induction of recombinant alphaSN (unknown origin) fibrillation at 120 uM after 6 days by ThT fluorescence assay
Procedure, shortened: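 Cell-free alpha-synuclein aggregation: SN shaken alone or co-incubated with each drug for 6 days. Fibrillization read by thioflavin T fluorescence and normalized to SN shaken alone for six days. Drugs were also run without SN to check for ThT interference. Means ± SEM of three independent experiments; one-way ANOVA with Tukey's post hoc test.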

Rattus norvegicus [11] = test: Reversal of reserpine-induced hypolocomotion in Sprague-Dawley rat assessed as locomotor stimulation at 10 umol/kg, ip administered 18 hrs post reserpine challenge measured over 6 hrs; format: functional, organism-based
Procedure, shortened: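 Rats received reserpine 5 mg/kg s.c. The drug was given at 10 µmol/kg i.p. 18 h after reserpine. Horizontal activity (beam interruptions) was recorded in 30-min intervals and compared with reserpine-only controls. n=3 rats per value, mean ± SEM, one-way ANOVA.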

[12] = target: Alpha-synuclein (Homo sapiens) (UniProt P37840); test: Inhibition of recombinant alphaSN (unknown origin) fibrillation at 120 uM after 6 days by ThT fluorescence assay
Procedure, shortened: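 α-Synuclein was shaken for 6 days with or without the drug. Fibrillization was read by ThT fluorescence, normalized to α-synuclein shaken alone at day 6. Drugs were also tested alone in the ThT read-out. Values are means ± SEM of three independent experiments, compared by one-way ANOVA with Tukey post hoc test.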

Chain of D(3) dopamine receptor (Rattus norvegicus, UniProt P19020) (P19020 whole entry): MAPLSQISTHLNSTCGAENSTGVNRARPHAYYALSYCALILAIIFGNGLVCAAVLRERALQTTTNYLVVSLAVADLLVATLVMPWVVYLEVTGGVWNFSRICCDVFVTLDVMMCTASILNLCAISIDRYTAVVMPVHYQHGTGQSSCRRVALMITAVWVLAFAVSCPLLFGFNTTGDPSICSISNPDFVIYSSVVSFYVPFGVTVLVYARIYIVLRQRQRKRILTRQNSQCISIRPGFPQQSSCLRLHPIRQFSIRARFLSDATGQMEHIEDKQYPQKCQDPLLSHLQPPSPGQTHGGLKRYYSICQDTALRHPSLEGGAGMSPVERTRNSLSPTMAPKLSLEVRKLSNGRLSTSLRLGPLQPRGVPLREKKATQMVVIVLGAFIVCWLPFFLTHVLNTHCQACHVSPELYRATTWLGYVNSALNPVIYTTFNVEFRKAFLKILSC

| Ki (D(3) dopamine receptor [1]) [nM] | EC50 (D(2) dopamine receptor [2]) [nM] | Emax (D(2) dopamine receptor [3]) [%] | EC50 (D(3) dopamine receptor [4]) [nM] | Emax (D(3) dopamine receptor [5]) [%] | Compound | Ratio Ki (Rattus norvegicus [7]) | also measured |
| --- | --- | --- | --- | --- | --- | --- | --- |
| 0.78 | 9.3 | 88 | 1.22 | 90.9 | CCCN(CCCCCc1cc(O)ccc1O)[C@H]1CCc2nc(N)sc2C1 |  |  |
| 22.3 | 37.7 | 84.3 | 20.4 | 87.5 | CCCN(CCC/C=C/c1ccc(O)c(OC)c1)[C@H]1CCc2nc(N)sc2C1 | 6 | Ki (D(2) dopamine receptor [6]): 123 nM; Activity (PC-12 [8]): Dose-dependent effect; viability at 30 µM (PC-12 [9]): 18 to 25%; Ratio EC50 (Homo sapiens): 1.85 |
| 3.62 |  |  |  |  | CCCN(CCCCCc1ccc(O)c(OC)c1)C1CCc2nc(N)sc2C1 (racemic) | 48 |  |
|  | 2.09 | 96.2 | 0.78 | 94.4 | CCCN(CCCCCc1ccc(O)c(OC)c1)[C@H]1CCc2nc(N)sc2C1 | 43 | Ratio EC50 (Homo sapiens): 2.68 |
| 0.675 |  |  |  |  | CCCN(CCCCCCc1ccc(O)c(OC)c1)C1CCc2nc(N)sc2C1 (racemic) | 87 | Ki (D(2) dopamine receptor [6]): 58.5 nM |
|  |  |  |  |  | CCCN(CCC/C=C\c1ccc(O)c(OC)c1)C1CCc2nc(N)sc2C1 (racemic) | 10 |  |
|  |  |  |  |  | CCCN(CCC)C1CCc2c(O)cccc2C1 (configuration not stated) |  | Activity [10]: Active |
|  |  |  |  |  | CCCN(CCC)CCc1cccc2c1CC(=O)N2 |  | Activity (Rattus norvegicus [11]): Active |
| 4.24 |  |  |  |  | CCCN(CCC/C=C/c1ccc(O)c(OC)c1)C1CCc2nc(N)sc2C1 (racemic) | 35 | Ki (D(2) dopamine receptor [6]): 150 nM |
|  |  |  |  |  | CCCN[C@H]1CCc2nc(N)sc2C1 |  | Activity [10]: Active |
|  |  |  |  |  | CCCN(C/C=C/c1ccc(O)c(OC)c1)C1CCc2nc(N)sc2C1 (configuration not stated) | 119 |  |
|  | 22.9 | 97.4 | 2.62 | 83.4 | CCCN(CCCCCc1ccc(O)c(O)c1)[C@H]1CCc2nc(N)sc2C1 | 46 | Activity (Rattus norvegicus [11]): Active; Activity (PC-12 [8]): Dose-dependent effect; viability at 30 µM (PC-12 [9]): 18 to 25%; inhibition [12]: Active; Ratio EC50 (Homo sapiens): 8.74 |
| 0.493 | 0.27 | 88.8 | 0.33 | 90.9 | CCCN(CCCCCc1ccc(O)c(O)c1)[C@H]1CCc2c(O)cccc2C1 | 9 | Ki (D(2) dopamine receptor [6]): 4.67 nM; Activity (PC-12 [8]): Dose-dependent effect; viability at 30 µM (PC-12 [9]): 18 to 25%; inhibition [12]: Active; Ratio EC50 (Homo sapiens): 0.82 |
|  |  |  |  |  | CCCN(CCCc1ccc(O)c(OC)c1)C1CCc2nc(N)sc2C1 (racemic) | 153 |  |
|  |  |  |  |  | CCCN(CCCCCc1ccc(O)c(O)c1)C1CCc2nc(N)sc2C1 (racemic) | 45 |  |
